Compound activity: PubChem, several laboratories
Only a selection was taken, and hits are over-represented in it overall.
UPR CHOP act: activators of apoptotic arm of unfolded protein response (CHOP) | activation, % at 10 µM | CHO-CHOP luciferase reporter, UPR activation, luminescence; percent of tunicamycin response over DMSO baseline | 0.34% of 330,000 active | AID 449763;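 active = at 10 µM dose, activation of 40% or more, normalized to positive control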;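 note: 100% = tunicamycin at 10 µg/mL and 0% = DMSO alone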
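System: CHO CHOP reporter cells. Amount: 500 cells per well. Buffer or medium: F12 medium, 10% FBS. Compound dosing: one dose, 10 µM in 0.5% DMSO. Incubation: 6 h compound exposure at 37 °C after overnight seeding. Technique: Steady-Glo luciferase luminescence. Benchmarks: tunicamycin and DMSO controls.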
UPR XBP1 act: adaptive UPR (XBP1) activation | CHO-XBP1 luciferase reporter, IRE1-XBP1 UPR activation, luminescence; percent of tunicamycin response, DMSO as zero | AID 463104 | activation, % at 20 µM | 0.33% of 330,000 active;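 active = versus positive control, 20 µM dose yields 30% or more activation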;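 note: 100% = tunicamycin at 10 µg/mL and 0% = DMSO only wells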
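assay system = CHO-XBP1 luciferase reporter cells | amount = 1000 cells/well | buffer or medium = F12 plus 10% FBS | compound dosing = single point, 20 µM final compound, 1% DMSO | incubation = 16-18 h cell attachment at 37 °C, then 6 h compound exposure | detection = Steady-Glo luminescence read | controls = tunicamycin 10 µg/mL and vehicle-only wells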
Tb MetRS inh: blocks T. brucei methionyl-tRNA synthetase activity | purified T. brucei MetRS, ATP depletion, Kinase-Glo luminescence | AID 624268 | inhibition, % at 11.9 µM | 0.4% of 360,000 active;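 active = inhibition above a per-plate cutoff of the control wells' mean inhibition plus 3 SD, cut at about 5.5% in these data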;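 note: 0% = DMSO wells median and 100% = median of wells with control inhibitor compound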
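System: purified T. brucei MetRS enzyme / Detection: Kinase-Glo luciferase luminescence reporting remaining unconsumed ATP / Medium: HEPES buffer with MgCl2, KCl, DTT, spermine, BSA, pyrophosphatase / Replication: singlicate, one well per compound / Evaluation: percent inhibition relative to median high and low control wells / Schedule: 2 h aminoacylation at 25 °C after 15 min preincubation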
CHOP inh: CHOP inhibition in unfolded protein response; inhibition, % at 10 µM; AID 2732; CHO-K1 CHOP-promoter luciferase, tunicamycin-induced, 15-18 h; 3.8% of 220,000 active;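 active = compounds that reduced the stress-induced luciferase reporter signal by more than about 70% of percent inhibition, limit read from the data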;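 note: 0% = tunicamycin plus vehicle and 100% = wells without tunicamycin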
V-ATPase pHluor: regulators of yeast V-ATPase proton transport; AID 504577; 0.37% of 350,000 active; S. cerevisiae, pHLuorin cytosolic pH fluorescence; response, % at 10 µM; in the data active = response mostly above about 7.3%, no sharp cut-off; inactive = mostly below about 5.4%; note: actives read high
* hit, by the source's call.

CCCCC(=O)NC(c1ccccc1OC)c1ccc2cccnc2c1O (stereo not drawn) was read as UPR CHOP act -1, UPR XBP1 act 4, Tb MetRS inh -1, CHOP inh 72* and V-ATPase pHluor -9.
For CC1CCCN(CC(O)CN)C1 (stereo not drawn) the results were UPR CHOP act -2, UPR XBP1 act 1, Tb MetRS inh 0, CHOP inh -7 and V-ATPase pHluor -6.
Screening CCCCn1c(=O)c(CCC(=O)O)nc2ccccc21 returned UPR CHOP act 0, UPR XBP1 act 0, Tb MetRS inh 0, CHOP inh -19 and V-ATPase pHluor -2.
CCN(CC)C(=O)NCc1c(C)cc(C)cc1C was read as UPR CHOP act -1, UPR XBP1 act -3, Tb MetRS inh -1, CHOP inh 21 and V-ATPase pHluor -1.
`O=C(Nc1nnc(-c2cccs2)s1)c1cccc(F)c1` gave UPR CHOP act 7, UPR XBP1 act 2, Tb MetRS inh 0, CHOP inh 93* and V-ATPase pHluor -1.
`O=C(OCCc1cc2ccccc2c(=O)o1)c1ccco1` gave UPR CHOP act 7, UPR XBP1 act 4, Tb MetRS inh 0 and V-ATPase pHluor -2.
Screening COc1ccc(NC(=O)COC(=O)C2CCN(S(=O)(=O)c3cccs3)CC2)cc1 returned UPR CHOP act -2, UPR XBP1 act -3, Tb MetRS inh 0, CHOP inh 78* and V-ATPase pHluor 0.
For COc1ccc(Sc2cc(C(F)(F)F)nc(-c3ccccn3)n2)cc1 the results were UPR CHOP act 1, UPR XBP1 act -2, Tb MetRS inh -1, CHOP inh 83* and V-ATPase pHluor 5.
S=C(c1ccc(-c2cc(Cl)ccc2Cl)o1)N1CCOCC1 was read as UPR CHOP act 0, UPR XBP1 act 1, Tb MetRS inh -1, CHOP inh 70* and V-ATPase pHluor -3.
Cc1cccc(-c2csc(N)c2C(=O)OC(C)C)c1 was read as UPR CHOP act 0, UPR XBP1 act 3, Tb MetRS inh 0, CHOP inh 74* and V-ATPase pHluor 1.
CCOC(=O)C1=C(c2ccccc2)OC(N)=C(C#N)C1c1ccc(Br)s1 (stereo not drawn) was read as UPR CHOP act 2, UPR XBP1 act -2, Tb MetRS inh 0, CHOP inh 82* and V-ATPase pHluor 6.
Screening Cc1nnsc1-c1nnc(SCC(=O)c2ccccc2)n1C1CC1 returned UPR CHOP act 3, UPR XBP1 act 3, Tb MetRS inh -1, CHOP inh 9 and V-ATPase pHluor -1.
Screening CCOC(=O)c1sc(NC(=O)c2ccc(CC)s2)nc1C returned UPR CHOP act 3, UPR XBP1 act 3, Tb MetRS inh 0, CHOP inh 71* and V-ATPase pHluor -6.
`Cc1cnc(NC(=O)c2nn(C)cc2[N+](=O)[O-])s1` gave UPR CHOP act 2, UPR XBP1 act -3, Tb MetRS inh 0, CHOP inh -13 and V-ATPase pHluor -1.
Screening CCOC(=O)c1cnc(-n2nc(C)cc2C)nc1Nc1ccccc1OC returned CHOP inh 23.
O=C(Nc1nc(=O)c2ccccc2s1)c1ccc(F)cc1 was read as UPR CHOP act 4, UPR XBP1 act 1, Tb MetRS inh 0, CHOP inh 91* and V-ATPase pHluor 0.
`COc1ccc2nc(C(F)(F)C(F)(F)F)c(C#N)c(N)c2c1` gave UPR CHOP act 1, UPR XBP1 act -2, Tb MetRS inh 0, CHOP inh 81* and V-ATPase pHluor 3.
For Cc1ccc(C)c(-c2csc(N)c2C(=O)OC(C)C)c1 the results were UPR CHOP act -1, UPR XBP1 act -3, Tb MetRS inh -1, CHOP inh 80* and V-ATPase pHluor 3.
Screening O=C(Oc1c(CN2CCOCC2)cc(Cl)c2cccnc12)c1ccccc1Cl returned UPR CHOP act 40, UPR XBP1 act 19, Tb MetRS inh 0, CHOP inh -5 and V-ATPase pHluor 0.
Cc1ccc(COn2c(-c3ccc(Cl)cc3Cl)nc3ncccc32)cc1 was read as UPR CHOP act 4, UPR XBP1 act -7, Tb MetRS inh -1, CHOP inh 11 and V-ATPase pHluor 10.
O=C(COC(=O)c1ccc([N+](=O)[O-])o1)Nc1ccc2c(c1)OCO2 was read as UPR CHOP act -1, UPR XBP1 act -3, Tb MetRS inh 0 and V-ATPase pHluor 4.
For COc1ccccc1NC(=O)CS(=O)(=O)c1cn(CC(=O)N2CCCC2)c2ccccc12 the results were UPR CHOP act 0, UPR XBP1 act -1, Tb MetRS inh -1 and V-ATPase pHluor 1.
Screening Cn1c(NCCc2ccncc2)nc2cc(-c3ccsc3)sc2c1=O returned Tb MetRS inh 0.
O=C1/C(=C/Nc2ccc3c(c2)OCO3)CCc2ccccc21 was read as UPR CHOP act -7, UPR XBP1 act -11, Tb MetRS inh -1, CHOP inh 77* and V-ATPase pHluor -1.
Screening CC(C)=NNc1nc(-c2ccc([N+](=O)[O-])cc2)cs1 returned UPR CHOP act 6, UPR XBP1 act -1, Tb MetRS inh 0, CHOP inh -4 and V-ATPase pHluor 0.
Screening COc1ccc(Nc2nc(N)nc(CN3CCOCC3)n2)cc1 returned UPR CHOP act 0, UPR XBP1 act -2, Tb MetRS inh 0, CHOP inh 25 and V-ATPase pHluor -4.
Screening Cc1cc(C)cc(NC(=S)NCCSc2ccc(Cl)cc2)c1 returned UPR CHOP act -2, UPR XBP1 act -1, Tb MetRS inh -1, CHOP inh 88* and V-ATPase pHluor 2.
CCCn1c(=O)c(C(=O)N/N=C/c2ccccc2F)c(O)c2ccccc21 was read as UPR CHOP act 1, UPR XBP1 act 2, Tb MetRS inh 0, CHOP inh 68 and V-ATPase pHluor -2.
Screening O=C1C(Nc2ccccc2)=C(N2CCCCC2)C(=O)c2ccccc21 returned UPR CHOP act -2, UPR XBP1 act 0, Tb MetRS inh 0, CHOP inh 12 and V-ATPase pHluor 1.
For O=C(O)c1cccc(-n2c(-c3cnccn3)n[nH]c2=S)c1 the results were UPR CHOP act -2, UPR XBP1 act -4, Tb MetRS inh -2, CHOP inh 6 and V-ATPase pHluor -1.
For CC1CCCN(CCOCCOc2ccc(Cl)cc2Br)C1 (stereo not drawn) the results were UPR CHOP act -1, UPR XBP1 act -2, Tb MetRS inh 3, CHOP inh -18 and V-ATPase pHluor 5.
Screening CCOC(=O)C1=C(c2ccccc2)OC(N)=C(C#N)C1c1ccc(Cl)s1 (stereo not drawn) returned UPR CHOP act 3, UPR XBP1 act 2, Tb MetRS inh 0, CHOP inh 78* and V-ATPase pHluor 3.
`C=C(C)CN=C1NN=C(c2cc(C)n(-c3ccc(C)cc3)c2C)CS1` gave UPR CHOP act 4, UPR XBP1 act -1, Tb MetRS inh 0, CHOP inh 74* and V-ATPase pHluor -2.
